GSTO1 inh = inhibitors of recombinant GSTO1, primary screen, counter-screen for RBBP9 inhibitor project, biochemical, fluorescence polarization. inhibition, % at 5.96 µM. hit rate 1.1% among 300,000. Glutathione S-transferase omega-1 (Homo sapiens), P78417. activity-based probe fluorescence polarization. AID 1974, 2009;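 active means inhibition above the campaign mean inhibition plus 3 SD, cut at about 35% in these data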;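 further: 0% = GSTO1-1 with DMSO and 100% = wells lacking GSTO1-1 enzyme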
Target sequence (P78417 whole entry, looked up): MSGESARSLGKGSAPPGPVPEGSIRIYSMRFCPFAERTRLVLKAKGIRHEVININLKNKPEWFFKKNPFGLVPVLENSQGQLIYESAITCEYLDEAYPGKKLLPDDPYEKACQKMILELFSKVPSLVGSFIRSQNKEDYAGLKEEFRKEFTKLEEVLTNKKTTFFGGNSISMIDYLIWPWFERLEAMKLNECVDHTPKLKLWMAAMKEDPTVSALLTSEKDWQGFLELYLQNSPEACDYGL
RBBP9 inhibitor = human RBBP9 inhibitors, primary screen, biochemical, fluorescence polarization, FP-Rh probe, HTS. hit rate 0.2% among 220,000. AID 1515, 2009. Serine hydrolase RBBP9 (Homo sapiens), O75884. inhibition, % at 7.94 µM. recombinant RBBP9;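 active means inhibition above the campaign mean of all tested compounds plus 3 SD, cut at about 14% in these data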;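 further: plate controls were DMSO wells with RBBP9 for no effect and wells lacking RBBP9 protein for full effect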
Target sequence (O75884 whole entry, looked up): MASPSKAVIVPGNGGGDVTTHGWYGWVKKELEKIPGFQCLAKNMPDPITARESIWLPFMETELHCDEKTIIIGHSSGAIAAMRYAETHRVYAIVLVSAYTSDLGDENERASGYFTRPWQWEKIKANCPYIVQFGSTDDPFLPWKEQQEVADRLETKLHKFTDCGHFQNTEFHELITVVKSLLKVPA
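System: RBBP9 protein / Quantity: 2.5 µM RBBP9 dispensing solution, before mixing / Also added: Serine-hydrolase probe FP-Rh, 375 nM pre-mixing / Dosing: 7.94 µM single dose, 0.794% DMSO / Timing: enzyme-compound preincubation 30 min, then probe labeling 45 min, 25 °C / Signal: FP readout at 525/598 nm / Controls: DMSO-treated enzyme wells and wells lacking RBBP9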
PRMT1 inh = PRMT1 methyltransferase inhibitors, primary screen, biochemical, fluorescence polarization. recombinant PRMT1, activity-based probe fluorescence polarization. Protein arginine N-methyltransferase 1 (Homo sapiens), Q99873. hit rate 1.3% among 370,000. inhibition, % at 2.79 µM. AID 652257, 2013;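 active means inhibition above about 21% made by adding two undisclosed values, limit read from the data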
Fam108B counter = mouse Fam108B serine hydrolase inhibitors, primary screen, counter-screen for RBBP9 inhibitor project, biochemical, fluorescence polarization. AID 1947, 2009. inhibition, % at 9.51 µM. recombinant Fam108B, FP-Rh probe fluorescence polarization. hit rate 0.33% among 300,000;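 active means inhibition above the screen mean inhibition plus 3 SD, computed separately per campaign, cut at about 18% in these data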;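 further: inhibitors lower polarization as less probe binds the enzyme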
PAD4 inh = human PAD4 inhibitors, primary screen, biochemical, fluorescence polarization, 1536-well format | Protein-arginine deiminase type-4 (Homo sapiens), Q9UM07 | recombinant PAD4, RCA probe fluorescence polarization | inhibition, % at 6.36 µM | hit rate 0.41% among 330,000;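 active means percent inhibition above a cutoff equal to the mean of all tested compounds plus 3 SD, cut at about 15% in these data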;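 further: 0% = PAD4 with RCA probe and DMSO and 100% = probe without PAD4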
PME-1 primary = PME-1 inhibitors via competitive probe labeling, primary screen, biochemical, fluorescence polarization, FP-Rh probe, HTS; hit rate 0.53% among 320,000; AID 2130, 2009; Protein phosphatase methylesterase 1 (Homo sapiens), Q9Y570; inhibition, % at 5.9 µM; recombinant PME-1;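 active means inhibition above the campaign mean of all compounds plus 3 SD, cut at about 26% in these data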;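 further: competitive labeling of PME-1 active site by serine hydrolase directed probe; 0% = PME-1 with DMSO and 100% = wells lacking PME-1 enzyme; inhibitors block probe labeling so polarization falls and inhibition rises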
Numbers without * were called inactive; . = no result shown. The list is not random: actives were taken first. Their share in the collection is about 2.3%.

SMILES | GSTO1 inh | RBBP9 inhibitor | PRMT1 inh | Fam108B counter | PAD4 inh | PME-1 primary
O=C(O)c1cc(O)c2c(c1)C(=O)c1cccc(O)c1C2=O | 50* | 27* | 32* | 12 | -3 | 5
CC(C)CCNC(=O)C(NS(=O)(=O)c1ccc2c(c1)c(=O)n(C)c(=O)n2C)c1ccccc1 (centres undefined) | 5 | -7 | 21* | -3 | 1 | -4
CC(C(=O)NCC1CCCCC1)N1CCN(S(=O)(=O)/C=C/c2ccccc2)CC1 (centres undefined) | 35* | -10 | 1 | 1 | -3 | 12
N=c1scc(-c2ccccc2)n1/N=C/c1ccco1 | 1 | -1 | 34* | 13 | -6 | -1
CCc1nn(CCCC(=O)NCc2ccc(OC(C)C)cc2)c(=O)c2cc3occc3n12 | 8 | . | 4 | 2 | 6 | 7
Cc1cc(-c2ccc(S(=O)(=O)NCc3ccc(F)cc3)cc2)on1 | 4 | . | 6 | -1 | -2 | 6
CN(c1ccc(OCC(=O)N2CCCCC2)cc1)S(=O)(=O)c1cccs1 | -6 | -8 | 1 | 8 | 3 | 0
CC(C)CN1C(=O)CC(Sc2ccccc2C(=O)O)C1=O (centres undefined) | 12 | 4 | 2 | -3 | 0 | 5
Cc1ccc(C)c(N2CCN(C(=O)c3cc4sccc4n3C)CC2)c1 | 2 | -7 | 22* | -3 | 1 | -5
C=C1C(=O)[C@@]23[C@H](O)C[C@@H]4C(C)(C)CC[C@H](O)[C@]4(C)[C@@H]2C[C@H](O)[C@@H]1[C@H]3O | 9 | 2 | 22* | 4 | 1 | 1
Cc1cc(NC(=O)c2ccccc2)n(C(C)(C)C)n1 | 9 | 1 | 1 | 2 | 2 | -9
CS(=O)(=O)c1ccc2nc(NC(=O)c3cccc([N+](=O)[O-])c3)sc2c1 | -16 | . | 5 | -2 | -2 | -6
CN(C)Cc1c(O)ccc2c(=O)c(-c3ccc(Cl)cc3)coc12 | 0 | . | -1 | 2 | -3 | 0
Clc1ccc(C2=CC(c3ccco3)n3ncnc3N2)cc1 (centres undefined) | -2 | 3 | 64* | -2 | -3 | -7
CCOC(=O)c1c(C)n(C)c2cc(Br)c(C)cc12 | -3 | 5 | -3 | -2 | -2 | -2
COc1ccccc1N1C(=O)c2cccc3c(C(=O)O)ccc(c23)C1=O | 1 | -9 | -1 | 4 | 3 | 6
Cc1ccc(/C=N/n2c(COc3ccccc3)n[nH]c2=S)cc1 | 3 | . | 12 | 0 | -7 | 9
CN=C1SC(CC(=O)NCCc2ccc(OC)c(OC)c2)C(=O)N1C (centres undefined) | -2 | -8 | 20 | -7 | -4 | -4
CCOC(=O)C1=C(C)NC(C)=C(C(=O)OCC)C1c1cccc([N+](=O)[O-])c1 | . | . | -2 | . | . | .
CC(=O)Nc1ccc(NC(=S)NC(=O)/C=C/c2ccco2)cc1 | 13 | . | 21* | 5 | -5 | -3
O=C(NNc1c2ccccc2nc2ccccc12)c1cccc(O)c1 | 0 | 0 | -1 | 6 | 7 | 40*
Cc1ccc(N2CCN(C(=S)c3ccc(N(C)C)cc3)CC2)cc1 | -3 | -7 | 3 | 1 | 1 | 7
CCc1ccc2[nH]c(=O)c(CN(Cc3ccccc3OC)Cc3nnnn3Cc3ccco3)cc2c1 | -7 | -7 | 23* | -17 | -12 | -13
CCCn1c(C2CCCN2c2nc(-c3ccc(C)cc3)cs2)nc2ccccc21 (centres undefined) | 5 | . | 2 | 3 | 1 | 0
NC(=O)C1CCN(Cc2nc3ccccc3c(=O)[nH]2)CC1 | 0 | -18 | -2 | 1 | -3 | 1
SMILES | GSTO1 inh | RBBP9 inhibitor | PRMT1 inh | Fam108B counter | PAD4 inh | PME-1 primary
COc1ccc(CCn2c(NN=C(C)C)nc3c2c(=O)[nH]c(=O)n3C)cc1 | 46* | -2 | 7 | 4 | -3 | 9
CCC(Oc1cccc(Cl)c1)C(=O)N1CCCN(C)CC1 (centres undefined) | 5 | . | -2 | -1 | -2 | 1
O=C1CC(=O)NC(SCC(=O)Nc2ccccc2[N+](=O)[O-])=N1 | 16 | . | 28* | 5 | -3 | 1
COc1ccc(CCC(=O)Nc2cccc(Cl)c2)cc1 | 3 | -8 | 3 | -5 | 0 | -5
Oc1ccc(Oc2ccccc2F)c2cccnc12 | . | . | -3 | . | . | .
CCC/C=C1/CCCOC(C(=O)NCc2ccc(C)o2)(C(F)(F)F)C1 (centres undefined) | . | . | 45* | . | 0 | .
Cc1cc(O)c(NC(=S)NC(=O)c2ccc(-c3ccc(Cl)cc3)o2)cc1C | -17 | -9 | -3 | 1 | -3 | 39*
COc1cc2c(cc1OC)/C(=C/C#N)NC(C)(C)C2 | -7 | -9 | 1 | -3 | -9 | 8
CC1(C)CC2CC(C)(CN2S(=O)(=O)c2ccc(C(=O)Nc3ccc(Cl)c(S(=O)(=O)N4CCOCC4)c3)cc2)C1 (centres undefined) | -54 | 2 | -3 | -38 | 2 | -18
CCOC(=O)c1nn(-c2ccccc2C)c(=O)c2c(N)scc12 | 16 | -5 | 25* | -1 | -5 | 3
Cc1ccc(NC2=C/C(=N/S(=O)(=O)c3cccs3)c3ccccc3C2=O)cc1 | 65* | 0 | -4 | 8 | 11 | 4
CCOC(=O)C1(C)CCCN1C(=O)c1cccc(F)c1 (centres undefined) | . | . | -8 | . | . | .
COC(=O)c1cc(S(=O)(=O)Nc2cccc(-c3ccno3)c2)c[nH]1 | . | . | 5 | . | . | .
COc1cccc(-n2cc(-c3ccc(F)cc3)[nH]c2=S)c1 | 0 | . | 14 | -3 | 0 | 0
Cc1nnc(SCC(=O)N2CCN(S(=O)(=O)c3ccccc3)CC2)[nH]c1=O | 2 | 5 | -1 | -5 | -3 | -3
Nc1ccc(O)c(C(=O)O)c1 | 76* | . | . | 9 | 16* | -3
O=C(CSc1nc2ccccc2c(=O)[nH]1)Nc1ccc(S(=O)(=O)N2CCCC2)cc1 | 13 | -10 | 23* | 3 | 4 | 17
C[C@H]1c2cccc(O)c2C(=O)C2C(=O)C3(O)C(=O)C(C(N)=O)C(=O)[C@@H](N(C)C)[C@@H]3[C@@H](O)[C@@H]21 (some centres undefined) | . | . | 13 | . | -1 | .
COc1ccccc1N1CCN(/N=C/c2ccc(O)c(O)c2)CC1 | 51* | 4 | 11 | 3 | -10 | -7
Cc1ccc(O)c(NC(=S)NC(=O)Cc2ccc(Cl)cc2)c1 | -3 | . | -3 | -3 | -2 | 1
CC(C)(C)NC(=O)c1nc2ccccc2s1 | -1 | -5 | -3 | 8 | 6 | 3
Cc1ccc(NCC(=O)N=Nc2c(O)[nH]c3ccc([N+](=O)[O-])cc23)cc1 | 33 | 13 | 7 | 5 | -4 | -1
COc1ccc(Nc2nc(NN)nc(C)c2[N+](=O)[O-])cc1 | -4 | 8 | 4 | 9 | -5 | 29*
